# HKDC1 inhibitor = HKDC1 hexokinase inhibitors, primary screen, biochemical, fluorescence, uHTS | Q2TB90 | AID 493160, 2011 | recombinant HKDC1, G6PDH/diaphorase resazurin coupled fluorescence | inhibition, % at 20 µM | 340,000 compounds, 0.16% hits;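 active = inhibition above about 35% when tested at 20 µM, limit read from the data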
#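 Test system: recombinant HKDC1 (HK5) hexokinase enzyme, produced in-house / Doses: 20 µM test compound, 1% DMSO / Timing: 90 min, room temperature / Detection: G6PDH/diaphorase-coupled fluorescence, 1 mM NADP, 100 µM resazurin, 525/613 nm / Control set: DMSO wells with and without enzyme mix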
# SUMO1-SIM PPI = modulators of SUMO1 protein-protein interactions, primary screen, biochemical, uHTS. Small ubiquitin-related modifier 1 (Homo sapiens), P63165. SUMO1 binding to a labelled peptide, TR-FRET, 1 h. inhibition, % at 20 µM. 360,000 compounds, 0.33% hits. AID 602429, 2012; in the data active = inhibition above about 37%
# LMPTP inh = LMPTP phosphatase inhibitors, primary screen, biochemical, fluorescence intensity, uHTS | recombinant LMPTP-A, OMFP fluorogenic substrate | inhibition, % at 20 µM | 360,000 compounds, 0.22% hits | AID 651560, 2012;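 active = compounds that cut the enzyme signal by at least half of the control window in the single-dose screen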
#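 Assay system: LMPTP-A, protein tyrosine phosphatase of low molecular weight / Medium: pH 6.0 Bis-Tris buffer with DTT and Triton X-100 / Schedule: 50 min enzyme reaction at room temperature, protected from light / Measured by: endpoint fluorescence intensity from OMFP dephosphorylation / Read-out basis: % inhibition relative to no-enzyme and uninhibited control wells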
# STEP block = STEP phosphatase inhibitors, primary screen, biochemical, fluorescence intensity, uHTS; Tyrosine-protein phosphatase non-receptor type 5 (Homo sapiens), P54829; recombinant STEP, OMFP fluorogenic substrate; inhibition, % at 20 µM; 360,000 compounds, 0.25% hits; AID 588621, 2011;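 active = inhibition at 20 µM, scaled per plate between control wells, above about 37%, limit read from the data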
#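 System: isolated STEP enzyme; schedule: 20 min enzyme reaction at room temperature, protected from light; medium: Bis-Tris buffer pH 6.0, 2.5 mM DTT, 0.005% Tween 20; signal: fluorescence, 480/540 nm; dosing: single compound dose of 20 µM, 1% DMSO final; also added: OMFP substrate, 25 µM final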
# DNMT1 inh = human DNMT1 methyltransferase inhibitors, primary screen, biochemical, molecular beacon, fluorescence, HinP1I cleavage, uHTS; DNA (cytosine-5)-methyltransferase 1 (Homo sapiens), P26358; 360,000 compounds, 0.83% hits; inhibition (reported as % activation of signal), % at 10 µM; AID 588458, 2011; in the data active = inhibition above about 50%
# Target sequence (P26358 504-1616 limits assumed): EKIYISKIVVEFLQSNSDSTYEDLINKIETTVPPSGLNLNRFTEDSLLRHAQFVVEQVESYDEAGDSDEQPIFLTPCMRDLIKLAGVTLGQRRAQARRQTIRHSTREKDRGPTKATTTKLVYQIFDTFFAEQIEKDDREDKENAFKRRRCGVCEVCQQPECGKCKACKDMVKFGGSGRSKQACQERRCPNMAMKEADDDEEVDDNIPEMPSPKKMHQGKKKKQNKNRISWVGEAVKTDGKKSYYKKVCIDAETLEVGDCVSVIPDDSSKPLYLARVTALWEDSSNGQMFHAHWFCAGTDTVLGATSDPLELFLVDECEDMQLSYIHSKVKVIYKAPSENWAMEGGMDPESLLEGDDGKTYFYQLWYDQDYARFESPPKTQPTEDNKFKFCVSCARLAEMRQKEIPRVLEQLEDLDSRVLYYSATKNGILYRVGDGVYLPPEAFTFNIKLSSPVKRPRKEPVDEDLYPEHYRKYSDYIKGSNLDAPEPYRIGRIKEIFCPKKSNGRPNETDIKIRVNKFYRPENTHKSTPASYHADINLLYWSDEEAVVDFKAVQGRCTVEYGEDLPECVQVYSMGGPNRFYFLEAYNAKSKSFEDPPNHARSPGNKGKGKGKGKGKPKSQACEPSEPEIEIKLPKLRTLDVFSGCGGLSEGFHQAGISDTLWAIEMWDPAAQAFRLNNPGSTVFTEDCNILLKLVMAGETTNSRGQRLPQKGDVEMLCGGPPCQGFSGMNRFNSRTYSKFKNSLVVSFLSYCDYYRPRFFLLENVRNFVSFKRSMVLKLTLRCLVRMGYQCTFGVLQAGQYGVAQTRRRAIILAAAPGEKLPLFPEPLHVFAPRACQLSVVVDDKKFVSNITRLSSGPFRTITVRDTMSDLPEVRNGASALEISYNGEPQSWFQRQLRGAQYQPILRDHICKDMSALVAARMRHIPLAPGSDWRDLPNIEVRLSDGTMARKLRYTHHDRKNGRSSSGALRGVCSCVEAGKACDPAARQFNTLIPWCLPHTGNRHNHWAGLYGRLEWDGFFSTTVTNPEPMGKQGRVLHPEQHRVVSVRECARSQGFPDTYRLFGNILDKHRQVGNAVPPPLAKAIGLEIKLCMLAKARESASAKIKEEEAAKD
# Scp1 inh = Scp-1 phosphatase inhibitors, primary screen, biochemical, colorimetric, uHTS; Recombinant Scp1, phosphopeptide, malachite green phosphate absorbance; inhibition, % at 20 µM; Carboxy-terminal domain RNA polymerase II polypeptide A small phosphatase 1 (Homo …; AID 493091, 2011; 340,000 compounds, 0.88% hits;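 active = inhibition above about 50% at 20 µM, limit read from the data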
#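 Test system: SCP-1 phosphatase catalytic domain, residues 76-261; measured by: colorimetric phosphate reagent with accelerator and stabiliser, absorbance at 630 nm; timing: enzyme reaction 45 min at room temperature, colour 5 min, stabilisation 30 min; also added: Phosphorylated 17-residue peptide substrate; compound dosing: one concentration, 20 µM, with 1.0% DMSO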
# DNMT1 inh conf = DNMT1 methyltransferase inhibitor retest, confirmation, biochemical, molecular beacon, fluorescence, single concentration | shares compounds with DNMT1 inh | DNMT1 molecular beacon HinP1I cleavage | inhibition, % at 10 µM | 2,300 compounds, 8% hits;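 active = average inhibition of at least 30% in the single-concentration confirmation test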
# DNMT1 interf = counter-screen for DNMT1 inhibitors: spectral interference | shares compounds with DNMT1 inh | DNMT1 molecular beacon spectral interference counterscreen, fluorescence 485/520 | activation (fluorescence interference), % at 10 µM | 2,300 compounds, 1% hits;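 active = activation of at least 30% at 10 µM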;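 also: DNMT1 catalytic domain with a HinP1I cleavage step and a FAM/dabcyl DNA beacon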
# Hits are given with their value; 0 = inactive; - = no result shown. An excerpt weighted towards active compounds, which were near 1.8% of everything screened.
SMILES,HKDC1 inhibitor,SUMO1-SIM PPI,LMPTP inh,STEP block,DNMT1 inh,Scp1 inh,DNMT1 inh conf,DNMT1 interf
C[C@H]1CCCCO[C@H](CN(C)CC2CCCCC2)[C@@H](C)CN([C@@H](C)CO)C(=O)c2cc(NS(=O)(=O)c3ccccc3)ccc2O1,-,0,0,0,0,-,-,-
COCCCn1cc(CN2CC(N3CCN(Cc4ccccc4F)CC3)CS2(=O)=O)nn1 (centres undefined),-,0,0,-,-,-,-,-
Cc1cc(SCC(=O)N2CCCC2=O)nc2c(C)cccc12,0,0,0,0,80.4,0,0,0
O=C(COC(=O)c1cc(=O)[nH]c2ccccc12)Nc1nc(-c2ccc(F)cc2)cs1,0,0,0,0,0,0,-,-
CC1CCCCC12NC(=O)N(CC(=O)N1CCN(Cc3ccc(C#N)cc3)CC1)C2=O (centres undefined),0,0,0,0,0,0,-,-
Cn1c(=O)c2cc(NC(=O)NCCc3ccccc3)ccc2n1Cc1ccccc1,-,0,0,0,69,-,0,0
CC(C)CN(C(=O)COC(=O)c1cc2c(s1)CCC2)C1CCS(=O)(=O)C1 (centres undefined),0,0,0,0,95.7,89.2,0,0
O=C(CCN1C(=O)/C(=C\c2cccs2)SC1=S)Nc1ccc(C(=O)O)cc1,0,0,0,0,0,0,-,-
O=C(COc1ccccc1Cl)NCCCNC(=O)c1cccnc1,0,0,0,0,0,0,-,-
COc1ccc2c(c1OC)C(=O)N1c3ccccc3N=C(c3ccc([N+](=O)[O-])cc3)CC21 (centres undefined),0,0,0,0,62.4,0,0,0
CC(C)C[C@@H]1NC(=O)[C@H](Cc2ccccc2)N(C)C(=O)[C@H](C)NC(=O)c2ccccc2NC(=O)[C@H](Cc2ccc(O)cc2)N(C)C1=O,0,0,0,0,79.3,0,0,0
COc1ccc(/C=C2/SC(=O)N(CCC(=O)Nc3ccccc3)C2=O)cc1OC,0,0,0,0,62.1,0,0,0
Oc1ccc(N=Nc2c(O)ccc3ccccc23)cc1,0,0,0,0,0,0,-,-
CCOc1cc(/C=C2\CCCc3c2nc2ccccc2c3C(=O)O)ccc1OC,0,0,0,0,61.0,0,0,0
Cc1cc(C)cc(C(O)c2ncc(-c3cccc(C(F)(F)F)c3)[nH]2)c1 (centres undefined),-,0,0,0,0,-,-,-
O=C1/C(=C/c2cccnc2)CC/C1=C\c1cccnc1,0,0,0,0,0,0,-,-
Cc1ccc(/C=N/NC(=O)c2cccc(S(=O)(=O)Nc3ccccc3Cl)c2)o1,0,0,0,0,0,0,-,-
O=C(NCCN1CCC(n2c(=O)[nH]c3ccccc32)CC1)c1ccc(F)c(F)c1,-,0,0,-,-,-,-,-
O=C1c2ccccc2C(c2nnnn2-c2ccc3c(c2)OCCO3)N1CCc1ccccc1F (centres undefined),-,0,0,-,-,-,-,-
CCOc1ccc(-c2nnc3sc(COc4ccc(Cl)cc4)nn23)cc1,0,0,0,0,58,0,0,0
C=CCC[C@@H](Cc1ccc(F)cc1)C(=O)OC[C@@H](Cc1c[nH]c2ccccc12)NC(=O)[C@@H](CC=C)CC(=O)N(CCO)Cc1ccccc1,0,0,0,0,60,0,0,0
O=C(/C=C/c1ccc(Cl)cc1Cl)N1CCN(c2ccccc2[N+](=O)[O-])CC1,0,0,0,0,92,0,0,0
C[n+]1cccc2c(Br)ccc([O-])c21,0,49.0,52.5,0,83.8,0,0,0

# Screens as filed in PubChem.
